Consider 27 compounds from ChEMBL document CHEMBL1133106, “Synthesis and evaluation of peptidomimetics as selective inhibitors and active site probes of nitric oxide synthases” (J Med Chem, 2000).

Experiment [1] can be described thus: Ratio of binding affinity of eNOS to nNOS. The method, boiled down: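 Ratio of apparent Ki values (eNOS Ki over nNOS Ki). Recombinant bovine eNOS and nNOS were isolated from E. coli expression. NO formation was followed by the hemoglobin capture assay with 10 µM L-arginine and at least three inhibitor concentrations.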
Experiment [2] has as its target T1, Nitric oxide synthase 3 (Bos taurus, UniProt P29473).
T1 sequence (P29473 whole entry): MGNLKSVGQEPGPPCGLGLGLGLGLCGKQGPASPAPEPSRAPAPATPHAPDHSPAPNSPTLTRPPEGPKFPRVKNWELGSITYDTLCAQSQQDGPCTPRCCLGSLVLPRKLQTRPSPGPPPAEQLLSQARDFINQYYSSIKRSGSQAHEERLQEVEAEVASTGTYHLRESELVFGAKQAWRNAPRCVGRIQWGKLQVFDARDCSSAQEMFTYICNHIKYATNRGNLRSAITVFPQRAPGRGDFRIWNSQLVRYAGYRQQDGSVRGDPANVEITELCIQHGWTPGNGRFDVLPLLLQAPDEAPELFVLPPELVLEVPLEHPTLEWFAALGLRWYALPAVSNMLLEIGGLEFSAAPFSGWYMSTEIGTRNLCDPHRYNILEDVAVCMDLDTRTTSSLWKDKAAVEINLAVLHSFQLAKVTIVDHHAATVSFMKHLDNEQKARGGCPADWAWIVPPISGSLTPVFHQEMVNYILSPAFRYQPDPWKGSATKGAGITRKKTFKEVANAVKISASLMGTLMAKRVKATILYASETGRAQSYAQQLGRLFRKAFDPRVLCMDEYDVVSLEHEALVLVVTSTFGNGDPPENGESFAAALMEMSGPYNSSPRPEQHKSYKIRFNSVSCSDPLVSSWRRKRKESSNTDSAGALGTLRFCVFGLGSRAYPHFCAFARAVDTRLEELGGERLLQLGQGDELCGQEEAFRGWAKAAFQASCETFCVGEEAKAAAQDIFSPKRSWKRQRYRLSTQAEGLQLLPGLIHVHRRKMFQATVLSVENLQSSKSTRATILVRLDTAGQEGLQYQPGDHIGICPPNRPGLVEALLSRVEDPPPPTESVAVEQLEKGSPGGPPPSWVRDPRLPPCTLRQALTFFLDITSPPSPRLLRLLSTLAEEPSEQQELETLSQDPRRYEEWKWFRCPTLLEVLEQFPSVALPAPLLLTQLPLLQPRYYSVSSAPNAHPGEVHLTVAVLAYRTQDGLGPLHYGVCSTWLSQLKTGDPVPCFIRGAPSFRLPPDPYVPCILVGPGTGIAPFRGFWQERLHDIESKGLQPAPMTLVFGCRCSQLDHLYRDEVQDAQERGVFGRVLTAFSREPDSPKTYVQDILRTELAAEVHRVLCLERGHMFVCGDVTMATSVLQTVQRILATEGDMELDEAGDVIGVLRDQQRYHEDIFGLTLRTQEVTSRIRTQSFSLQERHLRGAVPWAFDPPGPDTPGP

The target in experiment [3] is T2, Nitric oxide synthase, inducible (Mus musculus, UniProt P29477).
T2 sequence (P29477 whole entry): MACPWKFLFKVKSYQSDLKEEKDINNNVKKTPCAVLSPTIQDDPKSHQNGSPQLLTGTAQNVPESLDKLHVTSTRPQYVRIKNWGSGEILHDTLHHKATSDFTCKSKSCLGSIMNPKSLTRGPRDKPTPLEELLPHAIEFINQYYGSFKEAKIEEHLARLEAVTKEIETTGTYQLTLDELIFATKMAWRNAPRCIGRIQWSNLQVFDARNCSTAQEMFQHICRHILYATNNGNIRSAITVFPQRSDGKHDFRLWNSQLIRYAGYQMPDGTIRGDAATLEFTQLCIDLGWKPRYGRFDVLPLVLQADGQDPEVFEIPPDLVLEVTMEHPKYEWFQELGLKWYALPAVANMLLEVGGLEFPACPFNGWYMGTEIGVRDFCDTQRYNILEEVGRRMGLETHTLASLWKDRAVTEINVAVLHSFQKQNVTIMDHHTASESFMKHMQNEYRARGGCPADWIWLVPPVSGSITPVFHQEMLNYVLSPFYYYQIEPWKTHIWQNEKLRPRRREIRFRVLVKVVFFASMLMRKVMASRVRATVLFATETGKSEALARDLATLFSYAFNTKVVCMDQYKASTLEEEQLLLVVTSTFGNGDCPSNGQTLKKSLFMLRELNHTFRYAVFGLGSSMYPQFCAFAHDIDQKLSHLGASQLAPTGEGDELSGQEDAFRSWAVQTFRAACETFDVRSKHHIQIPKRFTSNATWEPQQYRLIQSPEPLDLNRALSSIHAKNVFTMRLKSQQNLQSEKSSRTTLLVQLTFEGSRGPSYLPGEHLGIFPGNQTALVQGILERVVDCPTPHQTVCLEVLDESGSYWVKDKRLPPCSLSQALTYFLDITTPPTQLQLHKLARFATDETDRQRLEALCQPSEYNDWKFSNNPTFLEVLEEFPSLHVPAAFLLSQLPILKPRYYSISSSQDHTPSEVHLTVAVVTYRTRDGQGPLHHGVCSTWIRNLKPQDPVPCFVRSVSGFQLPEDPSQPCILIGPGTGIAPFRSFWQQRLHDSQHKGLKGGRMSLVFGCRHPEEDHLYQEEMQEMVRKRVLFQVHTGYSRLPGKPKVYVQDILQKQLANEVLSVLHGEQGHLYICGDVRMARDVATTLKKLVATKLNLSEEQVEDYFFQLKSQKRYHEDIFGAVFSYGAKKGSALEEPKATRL

The nature of experiment [4]: Binding affinity against bovine brain nNOS (neuronal).

Non-standard residues stand in square brackets, D forms with d. Residues, ends and D or L forms follow the SMILES beside them. *: point of attachment. Arg(NO2) = N=C(NCCC[C@H](N)C(=O)O)N[N+](=O)[O-]; NMeDab = CN[C@@H](CCN)C(=O)O; Orn = NCCC[C@H](N)C(=O)O; Dab = NCC[C@H](N)C(=O)O; Cbz = O=C(OCc1ccccc1)*; OtBu = CC(C)(C)O*

As to `NCCCCN(CC(N)=O)C(=O)[C@@H](N)CCC/N=C(\N)N[N+](=O)[O-]`, the Ratio in experiment [1] was 4. For the same compound, the Ki in experiment [2] is 197 µM; in experiment [3], 1100 µM. Turning to `N=C(NCCC[C@H](NC(=O)OCc1ccccc1)C(=O)N[C@@H](CCN)C(N)=O)N[N+](=O)[O-]` (Cbz-[Arg(NO2)]-[Dab]-NH2), the Ki in experiment [2] is 827 µM; in experiment [3], 1600 µM. With `N=C(NCCC[C@H](N)C(=O)NCCCCN)N[N+](=O)[O-]`, the values for the Ki in experiment [2] and in experiment [3] were 70 µM and 108 µM, respectively. On to `CN(C(=O)[C@@H](N)CCC/N=C(\N)N[N+](=O)[O-])[C@@H](CCCCN)C(N)=O`, for which the Ratio in experiment [1] was found to be 86. Moreover, the Ki in experiment [2] stood at 631 µM; in experiment [3], 1900 µM. `NCCNC(=O)[C@@H](N)CCC/N=C(\N)N[N+](=O)[O-]`: in experiment [1], the Ratio was 368. `CN(C(=O)[C@@H](N)CCCNC(=N)N[N+](=O)[O-])[C@@H](CCN)C(N)=O` (H-[Arg(NO2)]-[NMeDab]-NH2): the figures for the Ki in experiment [2] and in experiment [3] were 95 µM and 340 µM, respectively.

For `NCCCCNC(=O)[C@@H](N)CCC/N=C(\N)N[N+](=O)[O-]`, the Ratio in experiment [1] came to 200. Consider `CC(C)(C)OC(=O)[C@H](CCN)NC(=O)[C@@H](N)CCCNC(=N)N[N+](=O)[O-]` (H-[Arg(NO2)]-[Dab]-OtBu), for which the Ki is 288 µM in experiment [2] and 413 µM in experiment [3]. Turning to `CN(C(=O)[C@@H](N)CCC/N=C(\N)N[N+](=O)[O-])[C@@H](CCCN)C(N)=O`, the Ratio in experiment [1] was determined as 135. Moreover, the figures for the Ki in experiment [2] and in experiment [3] were 623 µM and 1300 µM, respectively. `NCCN(CC(N)=O)C(=O)[C@@H](N)CCC/N=C(\N)N[N+](=O)[O-]`: the Ratio in experiment [1] came to 3.

Take `NCCC[C@H](NC(=O)[C@@H](N)CCC/N=C(/N)N[N+](=O)[O-])C(N)=O` (H-[Arg(NO2)]-[Orn]-NH2): the affinity in experiment [4] corresponds to a Ki of 330 nM. As to `COC(=O)[C@H](CCN)NC(=O)[C@@H](N)CCC/N=C(\N)N[N+](=O)[O-]` (H-[Arg(NO2)]-[Dab]-OMe), the Ratio in experiment [1] is 798. For the compound `CC(C)(C)OC(=O)[C@H](CCN)NC(=O)[C@@H](N)CCC/N=C(\N)N[N+](=O)[O-]` (H-[Arg(NO2)]-[Dab]-OtBu), the Ratio in experiment [1] came to 28. As for `NCCCC[C@H](NC(=O)[C@@H](N)CCC/N=C(\N)N[N+](=O)[O-])C(N)=O` (H-[Arg(NO2)]-Lys-NH2), the Ki in experiment [4] is 450 nM. Turning to `N=C(NCCC[C@H](N)C(=O)NCCCN)N[N+](=O)[O-]`, the inhibition constant Ki came to 213 µM in experiment [2] and 118 µM in experiment [3]. Turning to `NCC[C@H](NC(=O)[C@H](CCC/N=C(\N)N[N+](=O)[O-])NC(=O)OCc1ccccc1)C(N)=O` (Cbz-[Arg(NO2)]-[Dab]-NH2), the Ratio in experiment [1] was 16. For the compound `CC(=O)N[C@@H](CCC/N=C(\N)N[N+](=O)[O-])C(=O)N[C@@H](CCN)C(N)=O` (Ac-[Arg(NO2)]-[Dab]-NH2), the Ratio in experiment [1] turned out to be 9. For `N=C(NCCC[C@H](N)C(=O)N(CCCN)CC(N)=O)N[N+](=O)[O-]`, the Ki in experiment [2] worked out at 108 µM; in experiment [3] it was 1000 µM. Take `NCCCNC(=O)[C@@H](N)CCC/N=C(\N)N[N+](=O)[O-]`: the Ratio in experiment [1] came out at 163. `CC(=O)N[C@@H](CCCNC(=N)N[N+](=O)[O-])C(=O)N[C@@H](CCN)C(N)=O` (Ac-[Arg(NO2)]-[Dab]-NH2): the Ki in experiment [2] stood at 263 µM; in experiment [3] it was 2600 µM.

Regarding `CN(C(=O)[C@@H](N)CCC/N=C(\N)N[N+](=O)[O-])[C@@H](CCN)C(N)=O`, the Ratio in experiment [1] worked out at 40. As to `N=C(NCCC[C@H](N)C(=O)NCCN)N[N+](=O)[O-]`, the Ki turned out to be 199 µM in experiment [2] and 100 µM in experiment [3]. With `COC(=O)[C@H](CCN)NC(=O)[C@@H](N)CCCNC(=N)N[N+](=O)[O-]` (H-[Arg(NO2)]-[Dab]-OMe), the results for the Ki in experiment [2] and in experiment [3] were 463 µM and 27 µM, respectively. Consider `N=C(NCCC[C@H](N)C(=O)N(CCN)CC(N)=O)N[N+](=O)[O-]`, for which the Ki in experiment [2] was determined as 55.5 µM; in experiment [3], 760 µM. With `N=C(NCCC[C@H](N)C(=O)N[C@@H](CCN)C(=O)O)N[N+](=O)[O-]` (H-[Arg(NO2)]-[Dab]-OH), the inhibitory constant (Ki) in experiment [2] was 98 µM; in experiment [3], 1210 µM. Consider `NCC[C@H](NC(=O)[C@@H](N)CCC/N=C(\N)N[N+](=O)[O-])C(=O)O` (H-[Arg(NO2)]-[Dab]-OH), for which the Ratio in experiment [1] came out at 3.5. Regarding `NCCCN(CC(N)=O)C(=O)[C@@H](N)CCC/N=C(\N)N[N+](=O)[O-]`, the Ratio in experiment [1] was 3.5.
